Data as given in ChEMBL document CHEMBL2163316, “Discovery of (S)-6-(3-cyclopentyl-2-(4-(trifluoromethyl)-1H-imidazol-1-yl)propanamido)nicotinic acid as a hepatoselective glucokinase activator clinical candidate for treating type 2 diabetes mellitus” (J Med Chem, 2012).
Values after ≈ are worked out from the molar mass of the structure shown.

What was measured:
[1] = system: Rattus norvegicus; test: fAUC (0 to 24 hrs) in rat at 1 mg/kg, iv; type: ADME, organism-based; design: dose 1 mg/kg, route intravenous; conditions: in vivo
[2] = system: Canis familiaris; test: fAUC (0 to 24 hrs) in dog at 5 mg/kg, po; type: ADME, organism-based, Canis lupus familiaris; design: dose 5 mg/kg, route oral; conditions: in vivo
[3] = Ratio of free drug uptake in brain to plasma of dog at 50 mg/kg, po administered for 4 days measured 4 hrs post last dosing; type: ADME, organism-based, Canis lupus familiaris; design: dose 50 mg/kg, route oral; conditions: read-out: BPR
Summary of the method: (§1)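 Oral repeat dosing: rats for 28 days, dogs for 4 days. Plasma, liver, pancreas and brain were sampled at 4 h postdose on the last day. Ratios use free drug concentrations, converted with unbound fractions from equilibrium dialysis (plasma at 50 μM, tissues at 1 μM). BLQ = below limit of quantification.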

[4] = Ratio of free drug uptake in liver to plasma of Wistar rat at 100 mg/kg, po administered for 28 days measured 4 hrs post last dosing; type: ADME, organism-based; design: dose 100 mg/kg, route oral; summary of the method: as §1
[5] = Volume of distribution at steady state in monkey at 0.5 mg/kg, iv; type: ADME, organism-based, Macaca mulatta; design: dose 0.5 mg/kg, route intravenous; conditions: rhesus monkey, in vivo, read-out: Vdss
Summary of the method: (§2)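 Pharmacokinetic parameters are the geometric mean of n = 2 animals per group unless otherwise noted.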

[6] = Fraction absorbed in portal vein cannulated rat at 5 mg/kg, po; conditions: in vivo, read-out: Fabs
[7] = Volume of distribution at steady state in dog at 1 mg/kg, iv; type: ADME, organism-based, Canis lupus familiaris; design: dose 1 mg/kg, route intravenous; conditions: in vivo, read-out: Vdss; summary of the method: as §2
[8] = system: Canis familiaris; test: fCmax in dog at 1 mg/kg, iv; type: ADME, organism-based, Canis lupus familiaris; design: dose 1 mg/kg, route intravenous; conditions: in vivo
[9] = Ratio of free drug uptake in pancreas to plasma of Wistar rat at 100 mg/kg, po administered for 28 days measured 4 hrs post last dosing; type: ADME, organism-based; design: dose 100 mg/kg, route oral; summary of the method: as §1
[10] = system: Rhesus monkey; test: fCmax in monkey at 3 mg/kg, po; type: ADME, organism-based, Macaca mulatta; design: dose 3 mg/kg, route oral; conditions: in vivo
[11] = Thermodynamic solubility of the compound at pH 6.5; type: physicochemical; conditions: buffer, read-out: Therm_solubility
[12] = system: Canis familiaris; test: fCmax in dog at 5 mg/kg, po; type: ADME, organism-based, Canis lupus familiaris; design: dose 5 mg/kg, route oral; conditions: in vivo
[13] = Oral bioavailability in dog at 5 mg/kg; type: ADME, organism-based, Canis lupus familiaris; conditions: in vivo
[14] = Oral bioavailability in rat at 5 mg/kg; type: ADME, organism-based; conditions: in vivo; summary of the method: as §2
[15] = system: Rattus norvegicus; test: fAUC (0 to 24 hrs) in rat at 5 mg/kg, po; type: ADME, organism-based; design: dose 5 mg/kg, route oral; conditions: in vivo
[16] = Renal excretion in rat; type: ADME, organism-based, Kidney; conditions: urine, read-out: Drug excretion
[17] = system: Rhesus monkey; test: fAUC (0 to 24 hrs) in monkey at 0.5 mg/kg, iv; type: ADME, organism-based, Macaca mulatta; design: dose 0.5 mg/kg, route intravenous; conditions: in vivo
[18] = Ratio of free drug uptake in pancreas to plasma of dog at 50 mg/kg, po administered for 4 days measured 4 hrs post last dosing; type: ADME, organism-based, Canis lupus familiaris; design: dose 50 mg/kg, route oral; summary of the method: as §1
[19] = system: Rattus norvegicus; test: fCmax in rat at 5 mg/kg, po; type: ADME, organism-based; design: dose 5 mg/kg, route oral; conditions: in vivo
[20] = system: Rhesus monkey; test: fAUC (0 to 24 hrs) in monkey at 3 mg/kg, po; type: ADME, organism-based, Macaca mulatta; design: dose 3 mg/kg, route oral; conditions: in vivo
[21] = Drug excretion in rat bile; type: ADME, tissue-based; conditions: read-out: Drug excretion
[22] = Ratio of free drug uptake in liver to plasma of dog at 50 mg/kg, po administered for 4 days measured 4 hrs post last dosing; type: ADME, organism-based, Canis lupus familiaris; design: dose 50 mg/kg, route oral; summary of the method: as §1
[23] = Volume of distribution at steady state in rat at 1 mg/kg, iv; type: ADME, organism-based; design: dose 1 mg/kg, route intravenous; conditions: in vivo, read-out: Vdss; summary of the method: as §2
[24] = system: Rattus norvegicus; test: fCmax in rat at 1 mg/kg, iv; type: ADME, organism-based; design: dose 1 mg/kg, route intravenous; conditions: in vivo
[25] = Oral bioavailability in monkey at 3 mg/kg; type: ADME, organism-based, Macaca mulatta; conditions: rhesus monkey, in vivo; summary of the method: as §2
[26] = Ratio of free drug uptake in brain to plasma of Wistar rat at 100 mg/kg, po administered for 28 days measured 4 hrs post last dosing; type: ADME, organism-based; design: dose 100 mg/kg, route oral; conditions: BLD = below limit of detection; summary of the method: as §1
[27] = Kinetic solubility of the compound; type: physicochemical; conditions: read-out: Kinetic_solubility
[28] = system: Rhesus monkey; test: fCmax in monkey at 0.5 mg/kg, iv; type: ADME, organism-based, Macaca mulatta; design: dose 0.5 mg/kg, route intravenous; conditions: in vivo
[29] = system: Canis familiaris; test: fAUC (0 to 24 hrs) in dog at 1 mg/kg, iv; type: ADME, organism-based, Canis lupus familiaris; design: dose 1 mg/kg, route intravenous; conditions: in vivo

`O=C(O)c1ccc(NC(=O)[C@H](CC2CCCC2)n2cnc(C(F)(F)F)c2)nc1` [PF-04991532] showed a fAUC [1] of 34.7 ng·h/mL, a fAUC [2] of 72.6 ng·h/mL and a Kp uu at 4 h [3] of 0.009. For the same compound, the Kp uu at 4 h [4] was 10.5, the Vd [5] was 0.7 L/kg and the Fa [6] was 53%. The Vd [7] was 1.6 L/kg, the fCmax [8] was 479 ng/mL and the Kp uu at 4 h [9] was 0.14. It also gave a fCmax [10] of 13.6 ng/mL, a solubility thermodynamic [11] of 4200 µg/mL (≈ 10.6 mM) and a fCmax [12] of 23.3 ng/mL. The bioavailability [13] was 18%, the bioavailability [14] was 18% and the fAUC [15] was 30.3 ng·h/mL. It also gave a dose excreted [16] of 11%, a fAUC [17] of 46.2 ng·h/mL and a Kp uu at 4 h [18] of 0.25. For the same compound, the fCmax [19] was 5.4 ng/mL, the fAUC [20] was 94.7 ng·h/mL and the dose excreted [21] was 62%. For the same compound, the Kp uu at 4 h [22] was 14.5, the Vd [23] was 2 L/kg and the fCmax [24] was 176 ng/mL. For the same compound, the bioavailability [25] was 35%, the BPR [26] was “BLD” and the solubility kinetic [27] was 524 µM (≈ 208 µg/mL). For the same compound, the fCmax [28] was 219 ng/mL and the fAUC [29] was 79.1 ng·h/mL.
